Experimental data: PubChem BioAssay
Inconclusive results are not listed. The source made the active and inactive calls.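 Rule for the calls, unless noted: active = growth inhibition above 25% in both replicates, a cutoff set 3 SD above the mean; inconclusive = above 25% in only one replicate; inactive = the rest.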

Experiments:
[1] = S. cerevisiae growth inhibition in permissive medium (OD615), pilot counter-assay for S. cerevisiae lifespan shortening project, permissive growth control (AID 705); conditions: OD615, 24 h, at 10 µM, hits give high values
Outline: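 Timing: 24 h exposure, 30 °C / Material: Saccharomyces cerevisiae strain carrying genetically modified DeaD replicative-lifespan system / Signal: OD at 615 nm / Compound: 10 µM single dose, 0.25% DMSO / Medium: SC raffinose/galactose permissive medium / Evaluation: reduction in yeast growth (OD615)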

[2] = S. cerevisiae growth inhibition in restrictive medium, OD615, pilot screen, restrictive growth control, yeast lifespan reduction project (AID 706;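 active = growth inhibition above a set limit, 3 SD over mean compound inhibition, in both replicates, cut at about 43% in these data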;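 note: modified DeaD lifespan yeast strain shifted to restrictive glucose medium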); conditions: OD615, 48 h, at 10 µM, hits give high values
Outline: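 System: Engineered S. cerevisiae DeaD strain | Detection: OD615 | Buffer or medium: CSMM-D glucose medium | Doses: 10 µM compound, 0.25% DMSO | Timing: 4 h pre-growth plus 48 h compound exposure, 30 °C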

[3] = doxorubicin toxicity protection in MRP-1 cells – H69AR cells, CellTiter-Glo, duplicate, MRP-1 activator project, pilot screen (AID 807;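 active = viability increase at or above a cutoff of the median across tested compounds plus 3 SD, cut at about 8.5% in these data, passing the limit was not always enough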;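 note: compound pretreatment 18-22 h then 72 h combined with doxorubicin; 0% = doxorubicin alone and 100% = vehicle without doxorubicin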); conditions: H69AR viability with doxorubicin, CellTiter-Glo luminescence; at 10 µM; hits give high values
[4] = viability of HCT116 without oncogenic beta-catenin – human colon tumor cells, pilot screen (AID 823;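 active = cell viability at or below a set limit in both duplicate runs, the limit being the all-compound median minus 4 SD, cut at about 23% in these data, passing the limit was not always enough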;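 note: 0% = wells killed by 20 µM Hyamine and 100% = untreated DMSO cell wells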); conditions: HCT116 beta-catenin knockout viability, CellTiter-Glo, 60 h; at 10 µM; hits give low values
[5] = viability of PTEN-null HCT116 cells – cell-based, HCT116 clonal line, CellTiter-Glo, pilot screen (AID 824;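 active = viability at or below 27.92% in each of two runs, the all-compound median minus 4 SD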;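 note: 0% = 20 µM Hyamine control and 100% = vehicle cell control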); conditions: HCT116 PTEN-deleted viability, 60 h, at 10 µM, hits give low values
[6] = RAM pathway blockade in budding yeast – dse1pr::URA3 reporter, 5-FOA selection, pilot screen (AID 869;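 active = inhibition over a set limit, the all-compound mean plus 3 SD, in both replicate runs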;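 note: 0% = DMSO wells with no growth and 100% = 10 µM 1-NA-PP1 with full growth; RAM network block rescues cells from 5-FOA so hits raise OD615 growth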); conditions: S. cerevisiae dse1pr::URA3 5-FOA growth, OD615, 2 d; at 10 µM; hits give high values; strain carries analog-sensitive mutant Cbk1 kinase
[7] = RAM signaling pathway blockade in yeast – S. cerevisiae, Pdr1DBD-CYC8 efflux-inhibited sensitized strain, primary screen (AID 1298;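 active = RAM network inhibition above 8.4% in each of two replicates, 3 SD over the compound average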;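 note: 0% = DMSO untreated cells without growth and 100% = 10 µM 1-NA-PP1 full growth; higher means more yeast growth rescued from 5-FOA killing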); conditions: S. cerevisiae cbk1-as DSE1-URA3 strain, 5-FOA growth OD615, 2 d; at 50 µM; hits give high values

COc1ccc(S(=O)(=O)Cc2ccc(C(=O)N3CCN(C(=O)c4ccco4)CC3)o2)cc1
inactive: growth inhibition [1] 0.785% | growth inhibition [2] 1.27% | viability increase [3] -2.09% | viability [4] 92.8% | viability [5] 100% | inhibition [6] 2.06% | RAM network inhibition [7] 3.94%

CCCN1CCN(C(=O)C2CCN(S(=O)(=O)c3ccc4c(c3)oc(=O)n4C)CC2)CC1
inactive: growth inhibition [1] -6.11% | growth inhibition [2] -13.9% | viability increase [3] -0.29% | viability [4] 108% | viability [5] 98.5% | inhibition [6] 3.06% | RAM network inhibition [7] -1.87%

CN1CCCCc2c1[nH]c1ccccc1c2=O
inactive: growth inhibition [1] 8.28% | growth inhibition [2] 2.2% | viability increase [3] -3.35% | viability [4] 95.8% | inhibition [6] 0.42% | RAM network inhibition [7] -1.45%

O=S(=O)(NCCOCCNS(=O)(=O)c1ccccc1)c1ccccc1
inactive: growth inhibition [1] -6.38% | growth inhibition [2] -1.27% | viability increase [3] 0.8% | viability [4] 91.2% | viability [5] 96.1% | inhibition [6] 0.05% | RAM network inhibition [7] 1.94%

O=C(CSCC(=O)NC1CC1)Nc1ccccc1
inactive: growth inhibition [1] -0.675% | growth inhibition [2] -11.9% | viability increase [3] -1.13% | viability [4] 98.2% | viability [5] 98.7% | inhibition [6] 0.03% | RAM network inhibition [7] -0.72%

C=C(C)Cn1c(CCNC(=O)CCC)nc2ccccc21
inactive: growth inhibition [1] -9.26% | growth inhibition [2] -10.3% | viability increase [3] -0.98% | viability [4] 99.1% | inhibition [6] 1.54% | RAM network inhibition [7] 2.19%

O=C(CS(=O)(=O)c1c[nH]c2ccccc12)Nc1ccc2c(c1)OCCO2
inactive: growth inhibition [1] -12.2% | growth inhibition [2] -1.07% | viability increase [3] -3.49% | viability [4] 95.7% | inhibition [6] 2.55% | RAM network inhibition [7] 1.93%

CCN1CCN(C(=O)C2c3cc(OC)c(OC)cc3C(=O)N(C)C2c2ccc(SC)cc2)CC1 (centres undefined)
inactive: growth inhibition [1] -12.5% | growth inhibition [2] -4.19% | viability increase [3] -3.74% | viability [4] 92.3% | inhibition [6] 0.995% | RAM network inhibition [7] 2.33%

CN1c2ccccc2-c2nc3ccccc3n2C1c1ccccn1 (centres undefined)
inactive: growth inhibition [1] -1.57% | growth inhibition [2] -3.9% | viability increase [3] -3.85% | viability [4] 73.8% | inhibition [6] 0.56% | RAM network inhibition [7] 4.06%

CCOc1ccc(NC(=O)CSc2nnc(-c3ccccc3)n2N)cc1
inactive: growth inhibition [1] -8.33% | growth inhibition [2] -0.575% | viability increase [3] -6.71% | viability [4] 93.8% | inhibition [6] 0.495% | RAM network inhibition [7] 2.18%

COC(=O)CCC(=O)Oc1ccc(OC(=O)CCC(=O)OC)cc1
inactive: growth inhibition [1] 7.12% | growth inhibition [2] 2.51% | viability increase [3] -4.94% | viability [4] 72.9% | inhibition [6] 1.48% | RAM network inhibition [7] 0.94%

CC1Cc2ccccc2N1C(=O)CCS(=O)(=O)c1cccc2nonc12 (centres undefined)
inactive: growth inhibition [1] 8.09% | growth inhibition [2] 10.7% | viability increase [3] -6.45% | viability [4] 85.7% | inhibition [6] 0.56% | RAM network inhibition [7] 3.48%

Cc1nc(-n2nnc3ccccc32)c2c3c(sc2n1)CCCC3
inactive: growth inhibition [1] -14.5% | growth inhibition [2] 0.92% | viability increase [3] -2.54% | viability [4] 82% | inhibition [6] 1.11% | RAM network inhibition [7] 3.02%

CC1(C)Cc2nc3sc4c(=O)n(CC(=O)NCc5ccco5)cnc4c3cc2CO1
inactive: growth inhibition [1] -8.59% | growth inhibition [2] 7.79% | viability increase [3] -5.22% | viability [4] 40.5% | inhibition [6] 0.68% | RAM network inhibition [7] 4.21%

C=CCn1c(=O)[nH]c2cc(C(=O)N3CCN(c4cccc(Cl)c4)CC3)ccc2c1=O
inactive: growth inhibition [1] -16.5% | growth inhibition [2] -12.3% | viability increase [3] -6.95% | viability [4] 79.3% | inhibition [6] 3.33% | RAM network inhibition [7] 3.07%

Cc1c(C(=O)N(C)Cc2ccccc2)oc2ccc(S(=O)(=O)N3CCCC3)cc12
inactive: growth inhibition [1] -18.8% | growth inhibition [2] -11.4% | viability increase [3] -5.85% | viability [4] 54.3% | inhibition [6] 0.18% | RAM network inhibition [7] 4.09%

CC1(C)Cc2c(sc3c2c(=N)n(Cc2ccco2)c(=O)n3Cc2ccc(F)cc2)CO1
inactive: growth inhibition [1] -14.4% | growth inhibition [2] -4.37% | viability increase [3] -6.4% | viability [4] 56.5% | inhibition [6] 1.44% | RAM network inhibition [7] 6.85%

Fc1ccc(Br)cc1C1C=C(c2cccnc2)Nc2ncnn21 (centres undefined)
inactive: growth inhibition [1] 6.35% | viability increase [3] -4.62% | viability [4] 44.5% | inhibition [6] 3.21%
active: growth inhibition [2] 46.9% | RAM network inhibition [7] 21.7%

Cc1cc2cc(CN(Cc3ccc4c(c3)OCO4)C(=O)c3cnccn3)c3nnnn3c2cc1C
inactive: growth inhibition [1] -6.95% | growth inhibition [2] 6.71% | viability increase [3] -5.49% | viability [4] 87.2% | inhibition [6] 2.06% | RAM network inhibition [7] 5.81%

CCN1CCN(Cc2nc3c(c(=O)n(C)c(=O)n3C)n2C(C)C(C)=O)CC1 (centres undefined)
inactive: growth inhibition [1] -32.2% | growth inhibition [2] -4.38% | viability increase [3] -1.83% | viability [4] 89.7% | inhibition [6] 1.41% | RAM network inhibition [7] 4.46%

CCOC(=O)c1cc(NC(=O)OC)c(C)nc1C
inactive: growth inhibition [1] -4.66% | growth inhibition [2] 4.23% | viability increase [3] -2.65% | viability [4] 106% | inhibition [6] 0.81% | RAM network inhibition [7] 3.38%

O=C(CN(CC(=O)N1CCOCC1)S(=O)(=O)c1ccc(Br)s1)N1CCOCC1
inactive: growth inhibition [1] 5.73% | growth inhibition [2] -2.16% | viability increase [3] -3.71% | viability [4] 98% | inhibition [6] -0.32% | RAM network inhibition [7] 0.11%

O=C(CCS(=O)(=O)c1ccccc1)Nc1nc2c(s1)COc1ccccc1-2
inactive: growth inhibition [1] -11.8% | growth inhibition [2] -10.9% | viability increase [3] -8.46% | inhibition [6] 1.32% | RAM network inhibition [7] 3.55%
active: viability [4] 5.88%

Cn1nnc2c(NCc3ccco3)nccc21
inactive: growth inhibition [1] -26% | growth inhibition [2] -1.62% | viability increase [3] -4.4% | viability [4] 96.6% | inhibition [6] 3.05% | RAM network inhibition [7] 0.93%

CC(=O)Nc1ccc(S(=O)(=O)N2CCC(c3nc4ccc(C)cc4[nH]3)CC2)cc1
inactive: growth inhibition [1] -24.1% | growth inhibition [2] 2.08% | viability increase [3] -3.15% | viability [4] 51.2% | inhibition [6] 1.47% | RAM network inhibition [7] 9.15%

CC1(C)Cc2c(sc3c2c(=N)n(Cc2ccco2)c(=O)n3CC(=O)Nc2cccc(Cl)c2)CO1
inactive: growth inhibition [1] -9.23% | growth inhibition [2] -8.69% | viability increase [3] -6.27% | viability [4] 75% | inhibition [6] 3.25% | RAM network inhibition [7] 5.15%

CSc1nnc(C2CCCN2)n1C (centres undefined)
inactive: growth inhibition [1] -16.9% | growth inhibition [2] -7.04% | viability increase [3] -0.51% | viability [4] 90.9% | inhibition [6] 2.88% | RAM network inhibition [7] -0.16%

CCOC(=O)CNC(=O)c1cn(C)c(=O)c2cc(OC)c(OC)cc12
inactive: growth inhibition [1] -29.2% | growth inhibition [2] -3.25% | viability increase [3] -2.81% | viability [4] 86.5% | inhibition [6] 0.24% | RAM network inhibition [7] 2.87%

CCOCCCNC(=O)C1CCC(CNS(=O)(=O)c2ccc(F)cc2)CC1 (centres undefined)
inactive: growth inhibition [1] -7.63% | growth inhibition [2] 6.36% | viability increase [3] -2.28% | viability [4] 95.5% | inhibition [6] 1.19% | RAM network inhibition [7] 7.28%

CCn1cc(C(=O)NC2CCCCCC2)c2cc(OC)c(OC)cc2c1=O
inactive: growth inhibition [1] -29.2% | growth inhibition [2] 1.87% | viability increase [3] -3.91% | viability [4] 76.3% | inhibition [6] 2.02% | RAM network inhibition [7] 4.11%

CCOC(=O)N1CCN(C(=O)CCc2nc3sc4c(c3c(=O)[nH]2)CCCC4)CC1
inactive: growth inhibition [1] -13.4% | growth inhibition [2] 2.66% | viability increase [3] -2.68% | viability [4] 104% | inhibition [6] 2.59% | RAM network inhibition [7] 3.99%

O=C(O)CN1C(=O)Nc2ccc(Br)cc2C1c1ccccc1 (centres undefined)
inactive: growth inhibition [1] 0.155% | growth inhibition [2] -8.88% | viability increase [3] -2.28% | viability [4] 93.6% | inhibition [6] -0.025% | RAM network inhibition [7] 0.79%

COc1ccccc1-c1nc(NC(C)=O)n[nH]1
inactive: growth inhibition [1] -12.1% | growth inhibition [2] -8.54% | viability increase [3] -4.21% | viability [4] 92.1% | inhibition [6] 3.42% | RAM network inhibition [7] 5.35%

Cc1ccc(C)c(S(=O)(=O)Nc2ccccc2C(=O)Nc2cc(C)on2)c1
inactive: growth inhibition [1] -32.7% | growth inhibition [2] -4.75% | viability increase [3] -3.6% | viability [4] 77.3% | inhibition [6] 2.54% | RAM network inhibition [7] 6.23%

COc1cc(-c2nnn(CC#N)n2)ccc1OCc1ccccc1
inactive: growth inhibition [1] -6.28% | growth inhibition [2] 9.63% | viability increase [3] 0.59% | viability [4] 94.5% | inhibition [6] 1.28% | RAM network inhibition [7] 1.51%
